Active and inactive are the calls of the source. The rule behind the calls is not given here.
Experiments:
[1] = test system: Matrix protein 2 (Influenza A virus (A/Udorn/307/1972(H3N2))), P0DOF8 [S31N]; assay: Inhibition of Influenza A virus amantadine-resistant M2 proton channel S31N mutant expressed in Xenopus laevis oocyte at 100 uM at pH 5.5 after 2 mins by two-electrode patch clamp assay relative to control
How it was run: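 Xenopus laevis oocytes microinjected with RNA for AM2-WT or AM2-S31N; channel activated at pH 5.5; two-electrode voltage clamp current recorded after 2 min exposure to 100 μM compound; expressed as percent current inhibition; three repeats on different oocytes, mean reported.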

[2] = Antiviral activity against amantadine-resistant Influenza A virus A/California/07/2009 (H1N1) expressing M2 proton channel S31N mutant infected in MDCK cells harboring ST6Gal1 gene assessed as reduction in plaque formation at 10 uM measured after 2 days post infection by crystal violet staining based assay relative to control; format: functional; design: scale not given: the % may be the effect or the level left
How it was run: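 ST6Gal I-expressing MDCK monolayers infected with ~100 pfu in DMEM/0.5% BSA, 1 h at 4 °C then 1 h at 37 °C; inoculum removed, PBS wash, overlay of DMEM with 1.2% Avicel and NAT (2.0 μg/mL) containing compound at 10 μM; 2-day incubation; plaque formation expressed as percent of DMSO control.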

[3] = (§1) Antiviral activity against amantadine-resistant Influenza A virus A/California/07/2009 (H1N1) expressing M2 proton channel S31N mutant infected in MDCK cells harboring ST6Gal1 gene assessed as reduction in plaque formation measured after 2 days post infection by crystal violet staining based; format: functional, cell-based
[4] = test system: Influenza A virus (A/California/07/2009(H1N1)); assay: as §1; format: functional, cell-based
[5] = test system: Influenza A virus (A/California/07/2009(H1N1)); assay: as §1, with “formation up to 30 uM” for “formation”; format: functional, cell-based
Influenza A virus = assay: Antiviral activity against multidrug-resistant Influenza A virus A/Switzerland/9715293/2013 (H3N2) expressing M2 proton channel S31N mutant infected in MDCK cells harboring ST6Gal1 gene assessed as reduction in plaque formation measured after 2 days post infection by crystal violet staining based; format: functional, cell-based
[6] = Antiviral activity against amantadine/oseltamivir-resistant Influenza A virus A/Washington/29/2009 (H1N1) expressing AM2-S31N/neuraminidase-H275Y mutant infected in MDCK cells harboring ST6Gal1 gene assessed as reduction in plaque formation measured after 2 days post infection by crystal violet staining based; format: functional, cell-based

`c1cncc(-c2cc(CNC34CC5CC(CC(C5)C3)C4)no2)c1` gave an inhibition [1] of 53% and an Activity [2] of 105.5%.
For `c1ccc(-c2cc(CNC34CC5CC(CC(C5)C3)C4)no2)cc1`, the Activity [2] was 13.5%, the EC50 [3] was 300 nM and the Activity [4] was “Dose-dependent effect”.
Work on `COc1ccccc1-c1cc(CNC23CC4CC(CC(C4)C2)C3)no1` yielded an inhibition [1] of 51.8% and an Activity [2] of 62.1%.
In the case of `FC(F)(F)Oc1cccc(-c2cc(CNC34CC5CC(CC(C5)C3)C4)no2)c1`, the inhibition [1] is reported as 56.7% and the Activity [2] is reported as 72.7%.
With `NC(=O)c1ccc(-c2cc(CNC34CC5CC(CC(C5)C3)C4)no2)cc1` the inhibition [1] was 47.4% and the Activity [2] was 57.1%.
`COc1ccc(-c2cc(CNC34CC5CC(CC(C5)C3)C4)no2)cn1` showed an inhibition [1] of 58% and an Activity [2] of 21.7%.
`COc1sccc1-c1cc(CNC23CC4CC(CC(C4)C2)C3)no1` gave an inhibition [1] of 94.2% and an Activity [2] of 7.2%.
Molecule `N#Cc1ccc(-c2cc(CNC34CC5CC(CC(C5)C3)C4)no2)cc1` has an inhibition [1] of 72.2% and an Activity [2] of 28%.
`Oc1ccccc1-c1cc(CNC23CC4CC(CC(C4)C2)C3)no1` showed an inhibition [1] of 71.5%, an Activity [2] of 3.4% and an EC50 [3] of 500 nM. For the same molecule, the Activity [4] was “Dose-dependent effect”.
For `CSc1cccc(-c2cc(CNC34CC5CC(CC(C5)C3)C4)no2)c1`, the inhibition [1] was 69.6% and the Activity [2] was 56.3%.
Molecule `OC12CC3CC(C1)CC(NCc1cc(-c4ccccc4Cl)on1)(C3)C2` has an inhibition [1] of 87.1%, an Activity [2] of 8.3% and an EC50 [3] of 900 nM. The Activity [4] was “Dose-dependent effect”.
`c1ccc2c(-c3cc(CNC45CC6CC(CC(C6)C4)C5)no3)cccc2c1` showed an inhibition [1] of 56.8% and an Activity [2] of 36.1%.
For `CS(=O)(=O)c1ccccc1-c1cc(CNC23CC4CC(CC(C4)C2)C3)no1`, the inhibition [1] was 9.8% and the Activity [2] was 110%.
For `Clc1cc(-c2cc(CNC34CC5CC(CC(C5)C3)C4)no2)cs1`, the inhibition [1] was 87.9% and the Activity [2] was 10.9%.
For `Clc1cc(-c2cc(CNC34CC5CC(CC(C5)C3)C4)no2)c(Cl)s1`, the inhibition [1] was 87.7% and the Activity [2] was 10.1%.
For `OC12CC3CC(C1)CC(NCc1cc(-c4cc(Cl)sc4Cl)on1)(C3)C2`, the Activity [5] was “inactive”, the inhibition [1] was 89.9% and the Activity [2] was 13.7%.
`c1ccc(-c2ccc(-c3cc(CNC45CC6CC(CC(C6)C4)C5)no3)cc2)cc1` showed an inhibition [1] of 45.6% and an Activity [2] of 36%.
For `CN(C)c1ccc(-c2cc(CNC34CC5CC(CC(C5)C3)C4)no2)cc1`, the inhibition [1] was 83.2% and the Activity [2] was 35.7%.
`CSc1ccccc1-c1cc(CNC23CC4CC(CC(O)(C4)C2)C3)no1` gave an inhibition [1] of 90.6%, an Activity [2] of 9.2% and an EC50 [3] of 1200 nM. The Activity [4] was “Dose-dependent effect”.
Work on `Clc1ccc(-c2cc(CNC34CC5CC(CC(C5)C3)C4)no2)s1` yielded an EC50 (Influenza A virus) of 200 nM, an EC50 [6] of 200 nM and an inhibition [1] of 78.8%. For the same molecule, the Activity [2] was 0% and the Activity [4] was “Dose-dependent effect”.
Molecule `COC(=O)c1ccc(-c2cc(CNC34CC5CC(CC(C5)C3)C4)no2)cc1` has an inhibition [1] of 73.6% and an Activity [2] of 24.1%.

From ChEMBL document CHEMBL3997811
